Source: PubChem BioAssay
This is a sample that favours compounds with a hit; in the whole collection about 2.2% have one here.
NR2E3 ag-1: activates human photoreceptor nuclear receptor NR2E3; GST-NR2E3/biotin-RetCOR TR-FRET, 1536-well; inhibition of corepressor binding, % at 4.78 µM; Q9Y5X4; AID 2300; 320,000 tested, 0.12% active;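 active = percent inhibition above the cutoff of mean plus 3 SD of all tested compounds, set per screening campaign, cut at about 20% in these data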;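 note: 0% = DMSO wells and 100% = biotin wells as full block of FRET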
Target sequence (Q9Y5X4 whole entry, looked up): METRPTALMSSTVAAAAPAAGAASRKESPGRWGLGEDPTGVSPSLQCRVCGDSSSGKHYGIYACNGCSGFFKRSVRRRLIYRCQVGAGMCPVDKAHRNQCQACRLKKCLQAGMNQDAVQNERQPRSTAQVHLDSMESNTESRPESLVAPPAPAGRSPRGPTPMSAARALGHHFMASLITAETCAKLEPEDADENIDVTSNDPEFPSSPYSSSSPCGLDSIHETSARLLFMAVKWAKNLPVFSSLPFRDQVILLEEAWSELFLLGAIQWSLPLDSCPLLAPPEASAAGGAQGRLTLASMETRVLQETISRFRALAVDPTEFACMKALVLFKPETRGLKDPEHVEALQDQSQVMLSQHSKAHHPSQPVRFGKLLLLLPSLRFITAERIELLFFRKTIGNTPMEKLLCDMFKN
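System: GST-tagged NR2E3 plus biotinylated RetCOR corepressor; Buffer or medium: pH 7.5 Tris-based buffer; Probe or stimulus: RetCOR corepressor, biotinylated, 7 nM; Doses: compound at 4.8 µM, single dose; Schedule: 5 h incubation at 4 °C; Technique: time-resolved FRET; Evaluation: percent inhibition of TR-FRET ratio; Replication: one well per compound, singlicate testing.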
Jurkat NFkB inh: inhibitors of the PMA/ionomycin-induced NF-kB reporter in Jurkat cells. AID 435003. inhibition, % at 4 µM. PMA/ionomycin-induced NF-kB luciferase reporter, luminescence. 330,000 tested, 0.53% active; in the data active = inhibition above about 50%
FGF22 binding-1: binders of recombinant human FGF22 by thermal shift. AID 651658. 340,000 tested, 1.5% active. activity (Tm shift, normalised), % at 9.99 µM. SYPRO orange fluorescence; percent of sucrose octasulfate shift, DMSO zero;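 active = mean Tm shift, scaled 0 neutral to 100 positive control, at about 1.3% or above, every replicate too, limit read from the data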
Target sequence (Q9HCT0 whole entry, looked up): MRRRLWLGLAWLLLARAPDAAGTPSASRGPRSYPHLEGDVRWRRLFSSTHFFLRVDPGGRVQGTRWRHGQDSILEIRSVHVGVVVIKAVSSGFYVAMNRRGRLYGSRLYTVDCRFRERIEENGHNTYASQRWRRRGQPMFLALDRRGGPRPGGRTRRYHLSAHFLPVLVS
NR2E3 ag-2: human photoreceptor-specific nuclear receptor agonism; CHO-S Gal4-NCOR/VP16-NR2E3 two-hybrid, luciferase; 360,000 tested, 0.35% active; Q9Y5X4; AID 602229; inhibition of corepressor binding, % at 3.98 µM;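 active = inhibition above the mean of all tested compounds plus 3 SD, cut at about 70% in these data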;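 note: 0% = DMSO with NR2E3 transfected cells and 100% = cells lacking NR2E3 construct; higher means lower luciferase signal from less NR2E3 corepressor binding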
697 NFkB inh: inhibitors of the PMA/ionomycin-induced NF-kB reporter in 697 B cells | 330,000 tested, 0.33% active | AID 435022 | inhibition, % at 4 µM | 697 B-cell NF-kB luciferase reporter, 16 h; in the data active = inhibition above about 35%
miR-122 sensor: miR-122 inhibition in Huh7 cells; activation (reporter increase), % at 12.5 µM; 340,000 tested, 0.3% active; Huh7 miR-122 Renilla luciferase sensor, 48 h; neutral wells = 0, positive control = 100;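 active = mean replicate activation score at least 90 and every replicate individually at or above 90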;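 note: higher luciferase means less miR-122 activity so hits act as miR-122 inhibitors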
FGF22 binding-2: binds human FGF22 shifting its melting temperature; shares compounds with FGF22 binding-1; recombinant FGF22 thermal shift, SYPRO orange fluorescence; thermal shift activity, °C (ΔTm) at 38 µM; 1,000 tested, 2% active; AID 720646;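 active = fitted rise in melting shift crosses a set limit at or below the top valid dose tested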
FGF22 TSA DP: binds human FGF22 shifting its melting temperature; shares compounds with FGF22 binding-1; Thermal shift assay, SYPRO orange, melting temperature shift; Tm shift (activity), % at 38 µM; 50 tested, under 10 active; AID 743017;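 active = compounds whose fitted dose curve of melting temperature shift rises past a set threshold within the tested doses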
SYPRO no-protein: compound-only SYPRO artifact for FGF22 binders | 1,000 tested, 2% active | shares compounds with FGF22 binding-1 | compound-only SYPRO orange thermal shift counter-screen, no protein | AC50, µM (doses to about 38 µM) | AID 743019;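 active = rising signal whose fitted curve reaches the 0.54 level within the top valid dose, showing a melting point, actives reach about 13 µM in these data; inactive = the rest, including activity in the opposite direction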; note: value is where the raw curve crosses a fixed level and not half-maximal
Numbers without * were called inactive; i = inactive; . = not tested or not shown; ! = a repeat was not active; [ ] = dose if it differs, or a comment.

SMILES	NR2E3 ag-1	Jurkat NFkB inh	FGF22 binding-1	NR2E3 ag-2	697 NFkB inh	miR-122 sensor	FGF22 binding-2	SYPRO no-protein	others
CC(=O)Nc1ccccc1C(=O)C(=O)Nc1ccc(C)c(C)c1	3	-54	0	-58	-15	-7	.	.
Cc1ccc2c(c1)C1CN(C)CCC1N2S(=O)(=O)c1ccc(C(C)C)cc1 (centres undefined)	3	2	14*	-27	8	-1	-0.02	i
COc1ccc(C)cc1S(=O)(=O)n1cnc(C)c1	-1	10	0	-9	9	-1	.	.
O=C(Cc1ccccc1)NCCS(=O)(=O)N1CCN(c2cccc(Cl)c2)CC1	1	-3	0	8	0	-7	.	.
COc1cc(NS(=O)(=O)c2ccc(NS(=O)(=O)c3ccc(C)cc3)cc2)nc(OC)n1	1	-8	3.1*	-24	11	-3	-0.025	i
Clc1ccc(-c2nnc(SCc3ccon3)o2)c(Cl)c1	-3	-118	.	-134	-172	0	.	.
C/C=C/c1ccc([C@H]2[C@@H](CNC(=O)c3ccccc3)N(C(C)=O)[C@H]2CO)cc1	.	.	.	.	.	14[16.7 µM]	.	.
C[C@@H]1CN([C@H](C)CO)C(=O)Cc2cc(NC(=O)NC3CCCCC3)ccc2O[C@H]1CN(C)C(=O)NC1CCCCC1	.	.	0	.	.	-1[16.7 µM]	.	.
COc1ccc(-c2cn(CC[C@H]3CC[C@H](NC(=O)Nc4ccc(F)cc4)[C@@H](CO)O3)nn2)cc1	.	.	1.5*	.	.	.	0.056[42 µM]	i
C[C@@H]1CN([C@@H](C)CO)C(=O)c2cc(NS(=O)(=O)c3cn(C)cn3)ccc2O[C@@H]1CN(C)CC1CC1	.	.	1.4*	.	.	-7[16.7 µM]	0.037[42 µM]	i
COCCN(C(=S)Nc1cccc(C)c1C)C(C)c1ccco1 (centres undefined)	1	-1	0	-14	-1	.	.	.
CCCNC(=O)C1CC(c2ccc(C(F)(F)F)cc2)=NO1 (centres undefined)	-1	-12	0	-7	4	4	.	.
O=C(N/N=C/c1ccc(Cl)cc1)c1ccc2nc[nH]c2c1	.	.	2.5*	-21	.	12	0.017	i
CC(C)NC(=O)N(C)C[C@H]1Oc2c(NS(=O)(=O)c3cn(C)cn3)cccc2C(=O)N([C@@H](C)CO)C[C@H]1C	.	.	0	.	.	-4[16.7 µM]	.	.
COc1ccc(S(=O)(=O)N(C)C[C@H]2Oc3ccc(NS(=O)(=O)c4ccc(C)cc4)cc3CC(=O)N([C@H](C)CO)C[C@H]2C)cc1	.	.	0	.	.	-2[16.7 µM]	.	.
Cc1ccc(OCCCC(=O)NCc2ccco2)cc1	0	-5	.	-3	-10	2	.	.
O=C(C[C@H]1CC[C@@H]2[C@H](COC[C@H](O)CN2C(=O)c2ccc3c(c2)OCO3)O1)NC1CCCC1	.	.	0	.	.	2[16.7 µM]	.	.
O=C(OCCOCCN=C1NS(=O)(=O)c2ccccc21)c1ccccc1	1	22	0	1	-1	-5	.	.
C[C@H]1CN([C@@H](C)CO)S(=O)(=O)c2ccc(C#Cc3ccccc3F)cc2O[C@@H]1CN(C)C(=O)Cc1cccnc1	.	.	8.3*	.	.	20[16.7 µM]	0.11[42 µM]	i
COc1ccc2c3c([nH]c2c1)[C@H](CO)N(C(C)=O)CC31CN(C(=O)c2ccc3c(c2)OCO3)C1	.	.	26*	.	.	.	0.056	i
CC(=O)Nc1cccc(C(=O)N/N=C/c2c[nH]c3ccccc23)c1	1	-14	3.8*	-10	2	13	.	i	FGF22 TSA DP=0
O=C(CSc1n[nH]c(=O)[nH]c1=O)NCC1CCCCC1	0	-7	0	-2	15	4	.	.
C[C@@H]1CN([C@H](C)CO)S(=O)(=O)c2ccc(C#CCN(C)C)cc2O[C@@H]1CN(C)Cc1ccccc1F	.	.	4.7*!	-26	.	35	0.15	i
COc1ccc(NC(=O)CN(C)C(=O)c2cn(-c3ccccc3)nc2-c2cccnc2)cc1	-1	9	2.4*	29	26	.	0.22	i
O=C(C[C@H]1CC[C@H](NC(=O)Nc2cc(F)ccc2F)[C@@H](CO)O1)Nc1ccc(-c2ccccc2)cc1	.	.	1.6*	.	.	.	0.078[42 µM]	i
SMILES	NR2E3 ag-1	Jurkat NFkB inh	FGF22 binding-1	NR2E3 ag-2	697 NFkB inh	miR-122 sensor	FGF22 binding-2	SYPRO no-protein	others
COc1ccc(CN(C)C[C@H]2OCCCC[C@H](C)Oc3ccc(NS(=O)(=O)c4ccc(C)cc4)cc3C(=O)N([C@@H](C)CO)C[C@@H]2C)cc1	.	.	.	.	.	-2[16.7 µM]	.	.
C[C@H](CO)N1C[C@H](C)[C@@H](CN(C)S(=O)(=O)c2cn(C)cn2)Oc2ccc(NC(=O)Cn3cnnn3)cc2CC1=O	.	.	0	.	.	8[16.7 µM]	.	.
CCSc1nc2ccccc2n1CC(N)=O	4	-6	.	-4	11	-2	.	.
C[C@H]1CN([C@@H](C)CO)C(=O)c2cccc(NS(=O)(=O)c3ccc(F)cc3)c2O[C@@H]1CN(C)Cc1ccc(Cl)c(Cl)c1	.	.	-1	.	.	9[16.7 µM]	.	.
C[C@@H]1CN([C@@H](C)CO)C(=O)c2cc(NC(=O)C3CC3)ccc2O[C@@H]1CN(C)C(=O)Nc1ccc2c(c1)OCO2	.	.	2.4*	.	.	0[16.7 µM]	-0.004[42 µM]	i
COC(=O)C1=C(C)NC2=C(C(=O)CC(c3cccs3)C2)C1c1ccsc1 (centres undefined)	1	.	.	-41	.	16	.	.
O=C(C[C@H]1C[C@@H]2c3cc(NC(=O)NC4CCCC4)ccc3O[C@@H]2[C@H](CO)O1)NCc1ccc2c(c1)OCO2	.	.	1.9*	.	.	4[16.7 µM]	-0.076	i
